# Screens: PubChem, The Scripps Research Institute Molecular Screening Center
# OX1R antag-1 – antagonists of human orexin 1 receptor; O43613; CHO/OX1R cells, Fluo-8 calcium fluorescence, orexin A; inhibition, % at 5 µM; 330,000 compounds, 0.43% hits;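 active = inhibition above its plate's threshold, mean inhibition of all tested compounds on the plate plus 3 SD, cut at about 37% in these data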;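 note: 0% = orexin A challenge wells and 100% = SB-334867-A antagonist wells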
# TAAR1 ag – human TAAR1 agonism; CHO RD-HGA16 TAAR1, Fluo-8 calcium fluorescence; vehicle wells 0%, saturating PEA agonist 100%; activation, % at 3 µM; 360,000 compounds, 0.99% hits;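 active = activation above the mean activation of all test compounds in the run plus 3 SD, cut at about 38% in these data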
# Target sequence (Q96RJ0 whole entry, looked up): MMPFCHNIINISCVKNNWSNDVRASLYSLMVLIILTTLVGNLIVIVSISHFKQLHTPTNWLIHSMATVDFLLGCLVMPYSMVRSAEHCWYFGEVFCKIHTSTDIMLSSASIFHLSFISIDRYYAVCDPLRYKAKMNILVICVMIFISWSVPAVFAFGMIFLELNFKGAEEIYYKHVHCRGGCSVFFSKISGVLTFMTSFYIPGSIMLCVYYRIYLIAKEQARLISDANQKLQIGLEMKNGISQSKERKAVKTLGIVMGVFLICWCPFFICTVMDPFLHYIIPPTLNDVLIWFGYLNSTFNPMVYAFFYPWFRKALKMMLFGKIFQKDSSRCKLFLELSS
#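 Assay system: CHO-derived RD-HGA16 cells with stable Gα16 and human TAAR1; timing: 17-24 h seeding, 75 min 37 °C dye, 30 min RT; read-out: % activation from peak over basal fluorescence ratio, DMSO-to-PEA scaled; measured by: kinetic Fluo-8 calcium fluorescence; benchmarks: low control DMSO, high control PEA (EC100); doses: 3 µM single concentration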
# CHO parental Ca – counter-screen for OX1R antagonists: effect in parental CHO cells; parental CHO-K1, ATP-induced calcium, Fluo-8 fluorescence; inhibition, % at 5.6 µM; 330,000 compounds, 0.63% hits; AID 463079;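 active = inhibition above that plate's mean sample inhibition plus 3 SD, cut at about 26% in these data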;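 note: 0% = ATP-challenged DMSO wells and 100% = DMSO wells without ATP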
#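 Material: Parental CHO cells | Reagent: ATP | Compound dosing: Single nominal dose of 5.6 µM per compound | Detection: Intracellular calcium via Fluo-8 no-wash fluorescent dye | Read-out: % inhibition of ATP-induced calcium mobilization | Benchmarks: Low control ATP plus DMSO, high control DMSO only | Replicates: Singlicate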
# TAAR1 antagonist – antagonists of human TAAR1; AID 624466; 360,000 compounds, 1.5% hits; CHO RD-HGA16 TAAR1, Fluo-8 calcium fluorescence, antagonist; inhibition, % at 3 µM; Q96RJ0;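 active = inhibition above a per-plate cutoff, the mean inhibition of test compounds on that plate plus 3 SD, cut at about 49% in these data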;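 note: 0% = DMSO plus EC80 beta-PEA response and 100% = DMSO alone without agonist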
#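 test system = CHO RD-HGA16 cells bearing hTAAR1 | replication = singlicate | controls = DMSO-only wells and EC80 β-PEA-stimulated wells | reagent = EC80 β-phenethylamine stimulus | read-out basis = percent inhibition of PEA-evoked calcium signal, max/basal emission ratio | schedule = seeding 17-24 h prior, 75-min 37 °C, 30-min RT dye loading | signal = kinetic Fluo-8 calcium fluorescence measurement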
# OX1R antag-2 – OX1R (human) antagonism. OX1R-expressing cells, FRET antagonist read-out. inhibition, % at 6.6 µM. O43613. AID 485270. 330,000 compounds, 1.8% hits; in the data active = inhibition mostly above about 38%, no sharp cut-off; inactive = mostly below about 40%;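 note: 0% = agonist challenge alone and 100% = reference antagonist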
# GPR7 antagonist – antagonists of human GPR7 (neuropeptides B/W receptor 1) | inhibition, % at 4.4 µM | P48145 | GPR7-expressing cells, fluorescence antagonist assay | AID 1861 | 290,000 compounds, 1.1% hits; in the data active = inhibition above about 16%, passing the limit was not always enough;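 note: cells stimulated with the agonist NPW; 0% = agonist with vehicle and 100% = vehicle without agonist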
# Target sequence (P48145 whole entry, looked up): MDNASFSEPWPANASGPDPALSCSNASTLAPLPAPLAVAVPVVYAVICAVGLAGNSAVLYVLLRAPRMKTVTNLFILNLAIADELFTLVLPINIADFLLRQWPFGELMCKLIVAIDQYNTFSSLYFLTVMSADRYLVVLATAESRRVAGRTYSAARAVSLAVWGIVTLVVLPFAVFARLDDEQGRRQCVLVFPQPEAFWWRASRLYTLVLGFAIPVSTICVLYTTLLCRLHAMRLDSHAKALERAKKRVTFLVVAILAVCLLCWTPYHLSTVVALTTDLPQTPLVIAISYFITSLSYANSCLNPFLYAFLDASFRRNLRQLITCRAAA
# OX1R HTRF conf – confirmation of human orexin 1 receptor antagonists, HTRF format. shares compounds with OX1R antag-2. OX1R-expressing cells, HTRF antagonist assay. inhibition, % at 6.6 µM. 1,800 compounds, 49% hits. AID 492964; in the data active = inhibition above about 55%;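 note: CHO cells expressing OX1R stimulated with orexin A at about EC80; 0% = agonist challenge alone and 100% = reference antagonist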
# CHO-K1 HTRF cnt – counter-screen for OX1R antagonists: effect in parental CHO-K1 cells; HTRF counterscreen; 1,800 compounds, 48% hits; shares compounds with OX1R antag-2; inhibition, % at 6.6 µM; AID 493232; in the data active = inhibition above about 17%;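 note: 0% = agonist challenge with vehicle and 100% = vehicle alone without agonist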
# Numbers without * were called inactive; . = no result shown. In the library only some 4.5% were active in any assay of this set; here they are far more common.
SMILES,OX1R antag-1,TAAR1 ag,CHO parental Ca,TAAR1 antagonist,OX1R antag-2,GPR7 antagonist,OX1R HTRF conf,CHO-K1 HTRF cnt
O=C(NCc1nnnn1-c1ccc(F)c(F)c1)C(=O)c1c[nH]c2ccccc12,-3,25,-2,43,11,.,.,.
CCCCN1C=CC(=C2N=c3cccc([N+](=O)[O-])c3=N2)C=C1,-1,1,6,11,157*,2,59*,100*
c1ccc(-c2nc3ccccc3o2)nc1,-2,0,-5,-9,8,0,.,.
O=C1Nc2ccccc2C1(O)c1ccccc1 (stereo not drawn),-13,8,0,18,13,-11,.,.
Cc1cccn2c(=O)c3cc(C(=O)NCCN4CCOCC4)c(=N)n(CCc4ccccc4)c3nc12,-34,12,-20,14,109*,4,57*,72*
O=C(COC(=O)CN1C(=O)C(=O)c2ccccc21)OCN1C(=O)c2ccccc2C1=O,-15,0,-1,-8,84*,-4,19,6
Cc1cccc(NC(=O)Nc2cccc(C#N)c2)n1,-21,-1,-13,8,91*,-2,54,5
COc1cccc(/C=N/NC(=O)c2c(-c3ccccc3)noc2C)c1O,4,8,-13,-9,98*,-17,34,10
Cc1cc(NC(=O)COC(=O)c2cccc(S(=O)(=O)N3CCOCC3)c2)no1,-21,19,-11,-6,12,-7,.,.
COC(=O)c1cn(NC(=O)Cc2ccc(Cl)cc2)c(=O)c2ccccc12,-26,11,-13,14,22,-10,.,.
COc1ccc(OC)c(/C=N/NC(=O)c2cccc3ccccc23)c1,-16,3,-2,-5,13,.,.,.
Cc1ccc(NC(=O)c2nc(C)n(-c3ccc([N+](=O)[O-])cc3)n2)cc1,-14,.,-9,.,26,-1,.,.
COc1ccc(Cc2c(-c3ccc(F)cc3)nc3cc(C)c(Br)c(C)n23)c(C)c1,.,1,.,-24,.,.,.,.
COCC(=O)OCC(=O)Nc1ccc(Cl)cc1[N+](=O)[O-],4,-1,-3,2,99*,-2,28,50*
COc1ccc(CCNC(=O)c2cc3c(=O)n4ccccc4nc3n(CC3CCCO3)c2=N)cc1OC (stereo not drawn),-35,1,-6,4,82*,12,60*,77*
CN(C)CCCNc1nc(-c2ccccc2)c2c(c1C#N)CC(C)(C)OC2,-25,-4,-7,0,13,0,.,.
COc1ccc(OC)c(S(=O)(=O)NCC2CCN(C(=O)C(=O)c3cc4ccccc4o3)CC2)c1,.,2,.,0,.,.,.,.
O=C(N/N=C/c1ccccn1)c1ccc([N+](=O)[O-])cc1,-12,0,-6,-1,83*,4,46,42*
COc1ccc(NC(=O)N(C)C[C@H]2Oc3c(NC(=O)c4nc5ccccc5s4)cccc3C(=O)N([C@@H](C)CO)C[C@H]2C)cc1,-20,20,-21,-1,7,.,.,.
CC(=O)Nc1ccc(NC(=O)C2CCCN2S(=O)(=O)c2cccc3nsnc23)cc1 (stereo not drawn),-12,0,5,1,80*,-12,62*,36*
COC(=O)Cn1c2ccccc2c2nc3ccccc3nc21,.,7,.,-22,.,-17,.,.
NC(=O)c1ccc(SCC(=O)NC2CCCCC2)c([N+](=O)[O-])c1,-10,1,-1,-16,77*,-10,29,35*
COc1ccc(NC(=O)c2cc(-c3cccs3)on2)cc1,-4,2,16,-15,25,2,.,.
O=C(CSc1cccc2cccc(Cl)c12)NC1=NCCS1,2,6,-6,10,112*,3,35,9
CCOC(=O)c1nn(-c2ccccc2)c(=O)c(C#N)c1C,-13,5,-10,-2,145*,-8,48,81*
SMILES,OX1R antag-1,TAAR1 ag,CHO parental Ca,TAAR1 antagonist,OX1R antag-2,GPR7 antagonist,OX1R HTRF conf,CHO-K1 HTRF cnt
CCC[n+]1c2ccccc2cc2ccccc21,-9,4,-17,0,84*,19,48,54*
CCCCCCCCN1C(=O)[C@H](CC(=O)N2CCC(c3ccccc3)CC2)C[C@@]2(C(=O)OC)CCCCC=C12,.,0,.,-13,.,.,.,.
O=C(N/N=C/c1cc([N+](=O)[O-])ccc1N1CCNCC1)c1ccc([N+](=O)[O-])cc1,-8,5,-12,5,78*,6,52,69*
O=C(COC(=O)c1ccc([N+](=O)[O-])s1)NCc1ccccc1,-22,-2,-5,7,124*,-8,28,18*
CCN(CC)CCCNC1=C(Cl)C(=O)c2ccccc2C1=O,-11,0,-5,-19,86*,-8,88*,113*
O=[N+]([O-])c1c(Nc2ccccc2O)cc(N2CCOCC2)c2nonc12,-14,5,-4,-11,80*,-12,42,34*
CNC(=O)COC(=O)CNC(=O)c1cc(Cl)cc([N+](=O)[O-])c1,3,12,2,0,89*,-12,38,49*
c1ccc(N2CCN(c3ncnc4c3oc3ccccc34)CC2)cc1,26,15,-21,49*,90*,-10,65*,-28
O=C1c2ccccc2S(=O)(=O)c2cc(C(=O)N3CCC(N4CCCC4)CC3)ccc21,-13,9,-6,3,101*,.,45,88*
NC(=O)c1ccsc1NC(=O)c1ccc2c(c1)CCCC2,-11,-1,-4,24,79*,-6,66*,2
O=C(NCCCn1ccnc1)C1CCCN(S(=O)(=O)c2ccc(F)cc2)C1 (stereo not drawn),2,2,-4,-6,10,-17,.,.
O=c1[nH]c2ccccc2c(O)c1-c1cc2ccccc2oc1=O,-19,3,-10,3,18,-2,.,.
O=C(c1ccccn1)N(Cc1ccco1)C1(C(=O)Nc2ccc(Br)cc2)CCCCC1,.,-2,.,0,.,.,.,.
CCn1c(SCC(=O)N2CCN(c3ccccc3)CC2)nc2c(c1=O)SC(C)C2 (stereo not drawn),-41,-2,-3,-38,10,-3,.,.
CC1(C)CC(NC(=O)c2cc([N+](=O)[O-])cc([N+](=O)[O-])c2)CC(C)(C)N1,-2,1,-6,-7,98*,-5,78*,78*
CCN(CC(=O)Nc1ccccc1OC)C(=O)COc1ccc2ccccc2c1,14,4,-19,4,97*,-7,66*,4
COc1cc(C(=O)NCC(=O)NCC(c2ccco2)N2CCCCC2)cc(OC)c1OC (stereo not drawn),-4,13,-15,-1,3,.,.,.
COc1ccc(CCNC(=O)COC(=O)C2CC2)cc1OC,-18,2,-4,-9,-4,.,.,.
